Reference: ChEMBL document CHEMBL1125882, “The agonist pharmacophore of the benzodiazepine receptor. Synthesis of a selective anticonvulsant/anxiolytic” (J Med Chem, 1991)

Key:
Mus musculus [1] = assay: Effects on Diazepam-Induced Myorelaxation in mice was determined when administered along with compound 1 at 10 mg/kg; format: functional
Mus musculus [2] = assay: Effects on Diazepam-Induced Myorelaxation in mice was determined when administered along with compound 1 at 20 mg/kg; format: functional
Mus musculus [3] = species: Mus musculus; assay: Effects on Diazepam-Induced Myorelaxation in mice was determined; format: functional
[4] = molecular target: GABA-A receptor; anion channel; assay: Effect on [3H]flunitrazepam binding to Benzodiazepine receptor; format: protein-complex assay, Rattus norvegicus
Mus musculus [5] = assay: Tested for inhibition of pentylenetetrazole (PTZ = 80 mg/kg (ip)) induced seizures in mice at a dose of 0.5-40 mg/kg i.p.; format: functional; details: route intraperitoneal
Method in brief: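 Mice pretreated ip with drug (0.5-40 mg/kg); 15 min later pentylenetetrazole 80 mg/kg ip. Tonic and/or clonic seizures were scored over the next 15 min. 5-14 mice per dose point; ED50 taken from the dose-response curve.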

Mus musculus [6] = assay: Number of mice impaired to that of number of mice tested at 20 mg/kg; 0/10; format: functional
Mus musculus [7] = assay: Number of mice impaired to that of number of mice tested at 10 mg/kg; 0/10; format: functional
Mus musculus [8] = assay: Effects on Diazepam-Induced Myorelaxation in mice was determined at 10 mg/kg; format: functional
Mus musculus [9] = assay: Effects on Diazepam-Induced Myorelaxation in mice was determined at 20 mg/kg; format: functional

| Compound | Impaired (Mus musculus [1]) [%] | Impaired (Mus musculus [2]) [%] | Impaired (Mus musculus [3]) [%] | IC50 [4] [nM] | ED50 (Mus musculus [5]) [mg/kg] | Activity (Mus musculus [6]) | Activity (Mus musculus [7]) | Impaired (Mus musculus [8]) [%] | Impaired (Mus musculus [9]) [%] |
| --- | --- | --- | --- | --- | --- | --- | --- | --- | --- |
| CN1C(=O)CN=C(c2ccccc2)c2cc(Cl)ccc21 [DIAZEPAM] | 50 | 0 | 100 |  |  |  |  |  |  |
| CCCOc1ccc2[nH]c3cnc(C(=O)OCC)c(COC)c3c2c1 |  |  |  | 8 | 1.6 | 0 | 0 | 0 | 0 |
